Measured values taken from ChEMBL document CHEMBL3853291, “Polycyclic Polyprenylated Derivatives from Hypericum uralum: Neuroprotective Effects and Antidepressant-like Activity of Uralodin A” (2016).

Assays:
PC-12 [1] = experiment: Neuroprotective activity against corticosterone-induced cell injury in rat PC12 cells assessed as cell viability at 3 uM after 48 hrs by MTT assay (reference value: 55.6 +/- 0.87%); format: functional; details: PC-12, 48 h, read-out: Activity
PC-12 [2] = experiment: Neuroprotective activity against corticosterone-induced cell injury in rat PC12 cells assessed as cell viability at 0.1 uM after 48 hrs by MTT assay (reference value: 55.6 +/- 0.87%); format: functional; details: PC-12, 48 h, read-out: Activity
PC-12 [3] = experiment: Neuroprotective activity against corticosterone-induced cell injury in rat PC12 cells assessed as cell viability at 1 uM after 48 hrs by MTT assay (reference value: 55.6 +/- 0.87%); format: functional; details: PC-12, 48 h, read-out: Activity
PC-12 [4] = experiment: Neuroprotective activity against corticosterone-induced cell injury in rat PC12 cells assessed as cell viability at 0.3 uM after 48 hrs by MTT assay (reference value: 55.6 +/- 0.87%); format: functional; details: PC-12, 48 h, read-out: Activity
PC-12 [5] = experiment: Neuroprotective activity against corticosterone-induced cell injury in rat PC12 cells assessed as cell viability at 10 uM after 48 hrs by MTT assay (reference value: 55.6 +/- 0.87%); format: functional; details: PC-12, 48 h, read-out: Activity
[6] = Antidepressant-like activity in LPS-induced ICR mouse assessed as decrease in immobility time at 25 mg/kg, ig qd for 5 days followed by LPS stimulation on 5th day injected 30 mins post last dose measured 24 hrs after stimulation monitored for last 4 mins by forced swim test relative to control; format: functional, organism-based; design: scale not given: the % may be the effect or the level left
How it was run: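 Male ICR mice (18−22 g), 12 per group. Drug suspended in 0.03% CMC-Na and given intragastrically once daily for 5 days. LPS 0.5 mg/kg i.p. 30 min after the day-5 dose, with testing 24 h later. Mice swim 6 min at 25 ± 1 °C in a cylinder (20 cm high, 14 cm diameter, 10 cm water). Floating immobility scored over the last 4 min; mean ± SD.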

[7] = Antidepressant-like activity in LPS-induced ICR mouse assessed as decrease in immobility time at 25 mg/kg, ig qd for 5 days followed by LPS stimulation on 5th day injected 30 mins post last dose measured 24 hrs after stimulation monitored for last 4 mins by tail suspension test relative to control; format: functional, organism-based; design: scale not given: the % may be the effect or the level left
How it was run: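 Male ICR mice (18−22 g), n = 12 per group, given drug in 0.03% CMC-Na intragastrically once daily for 5 days. LPS 0.5 mg/kg i.p. 30 min after the last dose, with the test 24 h later. Mice visually and acoustically isolated, taped ~1 cm from the tail tip, hung 50 cm above the floor for 6 min. Passive motionless hanging timed over the last 4 min; mean ± SD.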

[8] = Antidepressant-like activity in LPS-induced ICR mouse assessed as decrease in immobility time at 13 mg/kg, ig qd for 5 days followed by LPS stimulation on 5th day injected 30 mins post last dose measured 24 hrs after stimulation monitored for last 4 mins by tail suspension test relative to control; format: functional, organism-based; design: scale not given: the % may be the effect or the level left
How it was run: (§1)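 Male ICR mice (18−22 g), n = 12 per group. Dosed intragastrically once daily for 5 days as a suspension in 0.03% CMC-Na. On day 5, LPS 0.5 mg/kg i.p. was given 30 min after dosing. Tests were run 24 h after LPS. FST used a 20 × 14 cm cylinder with 10 cm water at 25 ± 1 °C, 6 min swim. TST suspended mice 50 cm high by the tail tape for 6 min. Immobility was scored over the last 4 min.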

[9] = Antidepressant-like activity in LPS-induced ICR mouse assessed as decrease in immobility time at 26 mg/kg, ig qd for 5 days followed by LPS stimulation on 5th day injected 30 mins post last dose measured 24 hrs after stimulation monitored for last 4 mins by forced swim test relative to control; format: functional, organism-based; design: scale not given: the % may be the effect or the level left; how it was run: as §1
[10] = Antidepressant-like activity in LPS-induced ICR mouse assessed as decrease in immobility time at 13 mg/kg, ig qd for 5 days followed by LPS stimulation on 5th day injected 30 mins post last dose measured 24 hrs after stimulation monitored for last 4 mins by forced swim test relative to control; format: functional, organism-based; design: scale not given: the % may be the effect or the level left; how it was run: as §1
[11] = Antidepressant-like activity in LPS-induced ICR mouse assessed as decrease in immobility time at 26 mg/kg, ig qd for 5 days followed by LPS stimulation on 5th day injected 30 mins post last dose measured 24 hrs after stimulation monitored for last 4 mins by tail suspension relative to control; format: functional, organism-based; design: scale not given: the % may be the effect or the level left; how it was run: as §1

Row | Compound | viability at 3 µM (PC-12 [1]) [%] | viability at 0.1 µM (PC-12 [2]) [%] | viability at 1 µM (PC-12 [3]) [%] | viability at 0.3 µM (PC-12 [4]) [%] | viability at 10 µM (PC-12 [5]) [%] | Activity [6] [%] | Activity [7] [%] | Activity [8] [%] | Activity [9] [%] | Activity [10] [%] | Activity [11] [%]
1 | CC(C)=CCC[C@]1(C)[C@@H](CC=C(C)C)C[C@]2(CC=C(C)C)C(=O)C(C(=O)c3ccccc3)=C3O[C@H](C(C)(C)O)C[C@@]31C2=O | 81.1 | 76.7 | 76.6 | 81.8 | 74.1 |  |  |  |  |  | 
2 | CC(C)=CCC[C@]1(C)[C@@H](CC=C(C)C)C[C@]2(C[C@H](O)C(C)(C)O)C(=O)C(C(=O)C(C)C)=C3O[C@H](C(C)(C)O)C[C@@]31C2=O | 76.5 | 72.3 | 81.1 | 80 | 71.5 |  |  |  |  |  | 
3 | CC(C)=CCC[C@]1(C)[C@@H](CC=C(C)C)C[C@]2(C[C@H](O)C(C)(C)O)C(=O)C3=C(OC(C)(C)[C@@H](O)C3)[C@@]1(C(=O)c1ccccc1)C2=O | 72.5 | 77.9 | 78.5 | 77.7 | 80.9 |  |  |  |  |  | 
4 | CC(C)=CCC[C@]1(C)[C@@H](CC=C(C)C)C[C@]23C[C@H](C(C)(C)O)OC2=C(CC=C(C)C)C(=O)[C@@]1(C(=O)c1ccccc1)C3=O | 78 | 82.9 | 68.1 | 72.8 | 86.6 |  |  |  |  |  | 
5 | CC(C)=CCC[C@]1(C)[C@@H](CC=C(C)C)C[C@]2(CC=C(C)C)C(=O)C(C(=O)c3ccccc3)=C3O[C@@H](C(C)(C)O)C[C@@]31C2=O | 77.7 | 78.6 | 78.5 | 72.9 | 68.1 |  |  |  |  |  | 
6 | CNCCC(Oc1ccc(C(F)(F)F)cc1)c1ccccc1 (stereo unspecified) [FLUOXETINE] | 59.1 | 77.7 | 70.1 | 66.2 | 69.6 | 33.7 | 23.1 |  |  |  | 
7 | CC(C)=CCC[C@]1(C)[C@@H](CC=C(C)C)C[C@@]2(CC=C(C)C)C(=O)[C@]1(C(=O)c1ccccc1)C(=O)C1=C2O[C@H](C(C)(C)O)C1 | 74.4 | 69.9 | 72.2 | 77.7 | 57 |  |  |  |  |  | 
8 | CC(C)=CCC1=C2O[C@H](C(C)(C)O)CC[C@]3(C)[C@@H](CC=C(C)C)C[C@](CC=C(C)C)(C1=O)C(=O)[C@]23C(=O)c1ccccc1 | 81.6 | 83.4 | 83.5 | 82.7 | 84.2 |  |  |  |  |  | 
9 | CC(C)=CCC[C@]1(C)[C@@H](CC=C(C)C)C[C@]2(CC=C(C)C)C(=O)C3=C(OC(C)(C)[C@H](O)C3)[C@@]1(C(=O)C(C)C)C2=O | 91.5 | 80.3 | 81.8 | 61.4 | 75.1 |  |  |  |  |  | 
10 | CC(C)=CCC[C@]1(C)[C@@H](CC=C(C)C)C[C@]2(CC=C(C)C)C(=O)C3=C(OC(C)(C)[C@@H](O)C3)[C@@]1(C(=O)c1ccccc1)C2=O | 69 | 70 | 77.6 | 80.8 | 65.9 |  |  |  |  |  | 
11 | CC(C)=CCC[C@]1(C)[C@@H](CC=C(C)C)C[C@@]2(CC=C(C)C)C(=O)[C@]1(C(=O)c1ccccc1)C(=O)C1=C2O[C@@H](C(C)(C)O)C1 | 72.9 | 55.6 | 74.7 | 56.6 | 75.9 |  |  |  |  |  | 
12 | CC(C)=CCC1=C2O[C@H](C(C)(C)O)CC[C@]3(C)[C@@H](CC=C(C)C)C[C@](C[C@H](O)C(C)(C)O)(C1=O)C(=O)[C@]23C(=O)c1ccccc1 | 59.7 | 55.9 | 65 | 57.5 | 53.2 |  |  |  |  |  | 
13 | CC(C)=CCC1=C2O[C@H](C(C)(C)O)CC[C@]3(C)[C@@H](C[C@H](O)C(C)(C)O)C[C@](CC=C(C)C)(C1=O)C(=O)[C@]23C(=O)C(C)C | 90.7 | 91.7 | 93.5 | 84.4 | 72.9 |  |  |  |  |  | 
14 | CC(C)=CCC[C@]1(C)[C@H](CC=C(C)C)C[C@]2(CC=C(C)C)C(=O)C(C(=O)C(C)C)=C3O[C@@H](C(C)(C)O)C[C@@]31C2=O | 63.8 | 80.9 | 77 | 68.1 | 61 |  |  |  |  |  | 
15 | CC(C)=CCC[C@]1(C)[C@@H](CC=C(C)C)C[C@]23C[C@@H](C(C)(C)O)OC2=C(CC=C(C)C)C(=O)[C@@]1(C(=O)C(C)C)C3=O | 77.7 | 77.2 | 79.7 | 79.9 | 85.2 |  |  |  |  |  | 
16 | CC(C)=CCC[C@]1(C)[C@@H](CC=C(C)C)C[C@]2(CC=C(C)C)C(=O)C3=C(OC(C)(C)[C@H](O)C3)[C@@]1(C(=O)c1ccccc1)C2=O | 82.2 | 78.6 | 86.3 | 86.8 | 68.9 |  |  |  |  |  | 
17 | CC(C)=CCC[C@]1(C)[C@@H](CC=C(C)C)C[C@]23C[C@@H](C(C)(C)O)OC2=C(CC=C(C)C)C(=O)[C@@]1(C(=O)c1ccccc1)C3=O | 90.2 | 85.7 | 85.9 | 87.1 | 85.3 |  |  | 6.6 | 28.1 | 21.4 | 12.6
